Sampled rows, rich in hits. Any-hit rate of the full collection: about 4.1%.
MEKK3 PB1 HTS: raises or lowers MEK5 binding to the human MEKK3 PB1 domain; 290,000 tested, 1.4% active; binding response (% of control), % at 10 µM; bead-based flow cytometry, Alexa488-MEK5 binding to MEKK3; actives lie on both sides; 0 = blocked by unlabeled MEK5, 100 = vehicle; Q99759; AID 1529;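 active means binding response more than 3 SD above or below the average of its plate-row segment, actives on both sides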;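 further: Alexa488 bead fluorescence after subtracting the streptavidin-only scavenger bead signal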
Target sequence (Q99759 whole entry, looked up, the tested form may be a part): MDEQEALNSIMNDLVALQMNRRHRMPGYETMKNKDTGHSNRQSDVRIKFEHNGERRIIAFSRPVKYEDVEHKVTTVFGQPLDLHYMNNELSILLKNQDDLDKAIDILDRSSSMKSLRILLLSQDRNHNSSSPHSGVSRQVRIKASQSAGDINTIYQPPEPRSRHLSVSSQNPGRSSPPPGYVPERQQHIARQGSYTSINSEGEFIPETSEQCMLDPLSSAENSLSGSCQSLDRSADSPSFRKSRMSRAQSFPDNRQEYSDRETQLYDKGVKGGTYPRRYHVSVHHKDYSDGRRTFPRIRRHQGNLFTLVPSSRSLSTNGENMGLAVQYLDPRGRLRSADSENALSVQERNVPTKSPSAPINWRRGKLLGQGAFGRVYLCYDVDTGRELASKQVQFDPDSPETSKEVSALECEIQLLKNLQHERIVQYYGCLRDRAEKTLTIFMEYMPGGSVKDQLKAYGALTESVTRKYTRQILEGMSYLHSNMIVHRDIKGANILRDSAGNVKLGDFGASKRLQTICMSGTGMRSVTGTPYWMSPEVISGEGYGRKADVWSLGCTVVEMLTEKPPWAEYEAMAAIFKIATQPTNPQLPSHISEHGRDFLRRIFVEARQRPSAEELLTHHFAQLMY
NS3 helicase inh: blocks Hepatitis C virus NS3 helicase unwinding | inhibition, % at 10.9 µM | NS3 helicase DNA unwinding, Cy5 molecular beacon fluorescence | AID 1800 | 290,000 tested, 0.56% active;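 active means inhibition above the mean of all tested compounds plus 3 SD, set per campaign, cut at about 35% in these data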;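 further: 0% = DMSO wells and 100% = thioflavine S control wells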
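Control set: DMSO versus 110 µM thioflavine S; Material: NS3 helicase fragment of HCV; Measured by: Cy5 fluorescence at 0 and 60 min, beacon hairpin quenching; Read-out basis: percent inhibition from t60/t0 fluorescence ratio; Times: reaction time 60 min, 25 °C; Repeats: single replicate; Compound dosing: single dose, 10.9 µM nominal final, DMSO 0.8% final.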
MEKK2 WT-MEK5: raises or lowers MEK5 binding to wildtype human MEKK2 PB1 domain; Q9Y2U5; bead flow cytometry, Alexa488-MEK5 binding to MEKK2 WT; actives lie on both sides; binding response (% of control), % at 10 µM; 290,000 tested, 1.1% active; in the data active means binding response below about 67% or above about 130%
T cruzi repl: blocks replication of Trypanosoma cruzi. T. cruzi beta-gal in NIH3T3, luminescence, 90 h. inhibition, % (test concentration not listed). 300,000 tested, 1.4% active;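 active means mean inhibition across valid replicates above about 55%, limit read from the data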;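 further: signal also drops with host cell toxicity which is not excluded here; 0% = plate median of DMSO wells and 100% = zero luminescence signal; higher percent means less beta-gal luminescence so fewer parasites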
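System: Mouse NIH/3T3 fibroblasts infected with β-gal-expressing T. cruzi Tulahuen C4 | Quantity: NIH/3T3 cells, 5,000 per well | Reagent: 5000 reporter trypomastigotes per well | Dosing: Compound pinned at 50 nL/well, DMSO | Schedule: 3 h host attachment, then at least 90 h co-culture | Detection: GalScreen luminescence, 60 min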
MEKK2 mut-MEK5: signal of MEK5 binding to mutant human MEKK2 PB1 domain; bead flow cytometry, Alexa488-MEK5 binding to MEKK2 mutant; percent response, % at 10 µM; 290,000 tested, 0.35% active; AID 1530; in the data active means percent response above about 24%, passing the limit was not always enough
FID counter: counter-screen for HCV NS3 helicase inhibitors: DNA intercalator displacement | DNA fluorescent intercalator displacement, fluorescence | inhibition, % at 7.9 µM | 290,000 tested, 0.17% active | AID 1845; in the data active means inhibition above about 37%;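 further: 0% = vehicle and 100% = reference compound; higher means more ethidium bromide displaced from hairpin DNA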
MEKK2wt confirm: raises or lowers MEK5 binding to wildtype human MEKK2, retest; 5,900 tested, 2.4% active; bead flow cytometry, Alexa488-MEK5 binding to MEKK2 WT; actives lie on both sides; shares compounds with MEKK3 PB1 HTS; binding response (% of control), % at 10 µM; in the data active means binding response below about 16% or above about 210%; inactive means in between
MEKK2mut-MEK5: signal of MEK5 binding to mutant human MEKK2, retest. shares compounds with MEKK3 PB1 HTS. bead flow cytometry, Alexa488-MEK5 binding to MEKK2 mutant. percent response, % at 10 µM. 5,900 tested, 2% active; in the data active means percent response mostly above about 71%, no sharp cut-off; inactive means mostly below about 38%;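 further: higher means compound restores mutant binding toward wildtype level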
MEKK3-MEK5 inh: confirmation of inhibitors of MEK5 binding to human MEKK3; shares compounds with MEKK3 PB1 HTS; bead flow cytometry, Alexa488-MEK5 binding to MEKK3; hits give low values; binding response (% of control), % at 10 µM; 5,900 tested, 1.8% active;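 active means binding response below 72% of control, or above a set upper limit, though filed actives all read lower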;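 further: 100% = DMSO only wells and 0% = binding blocked by excess unlabeled MEK5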
An asterisk follows results filed as active; ? = inconclusive; · = no result given; [ ] = another dose, or the depositor's remark.

SMILES | MEKK3 PB1 HTS | NS3 helicase inh | MEKK2 WT-MEK5 | T cruzi repl | MEKK2 mut-MEK5 | FID counter | MEKK2wt confirm | MEKK2mut-MEK5 | MEKK3-MEK5 inh
Cc1ccc(C(=O)OCC(=O)NNC(=O)c2ccc([N+](=O)[O-])cc2)o1 | · | · | · | -4.0 | · | · | · | · | ·
N#Cc1cc2cc3c(cc2nc1NCCNC(=S)NCCCN1CCOCC1)OCO3 | 108.0 | -5.3 | 104.0 | -6.6 | 4.0 | 12.2 | · | · | ·
c1ccc(C[n+]2cccc3c4ccccc4ccc32)cc1 | 101.0 | 1.0 | 105.0 | ? | 17.0 | 8.5 | · | · | ·
COc1ccc(Nc2c3ccccc3nc3ccccc23)cc1 | 99.0 | -2.9 | 115.0 | 40.2 | 5.0 | 26.1 | · | · | ·
CCOC(=O)C1CCN(C(=O)COc2ccc(Cl)cc2)CC1 | 103.0 | -1.1 | 100.0 | 0.4 | 1.0 | -7.9 | · | · | ·
Cc1nc(-c2ccccc2)sc1C1(C)CC(c2ccc(C#N)cc2)=NO1 (stereo unspecified) | 113.0 | · | 101.0 | -0.1 | 8.0 | · | · | · | ·
Cc1ccc(OCC(O)Cn2c(=N)n(Cc3ccccc3)c3ccccc32)cc1 (stereo unspecified) | 106.0 | -33.6 | 140.0* | ? | 6.0 | 20.9 | 120.0 | 8.0 | 99.0
CS(=O)(=O)N1N=C(c2ccccc2)CC1c1ccc2nccnc2c1 (stereo unspecified) | 98.0 | 7.5 | 103.0 | -29.5 | -1.0 | -7.8 | · | · | ·
CCc1cccc(C)c1NC(=S)NCC(c1cccnc1)N1CCOCC1 (stereo unspecified) | 144.0* | -3.4 | 106.0 | 2.5 | 0.0 | -11.3 | 100.0 | 0.0 | 103.0
CC1CCCC(C)N1c1ccc(S(=O)(=O)N2CCOCC2)cc1Cl (stereo unspecified) | 100.0 | -12.3 | 96.0 | 33.0 | -2.0 | -31.6 | · | · | ·
COc1cccc2sc3ccc(C#CC4(N)CCCCC4)cc3c(=O)c12 | 103.0 | -106.2 | 136.0* | 22.9 | 14.0 | 6.0 | 145.0 | 22.0 | 108.0
CN1CCOC(=O)/C1=N/Nc1cc(Cl)ccc1Cl | 101.0 | -13.4 | 101.0 | -17.9 | -1.0 | 2.0 | · | · | ·
Nc1ccc(C(=O)OCC(=O)N2CCN(C(=O)c3ccco3)CC2)cc1[N+](=O)[O-] | 134.0* | -1.2 | 105.0 | -5.7 | 0.0 | -0.3 | 105.0 | 8.0 | 107.0
COc1cccc(C(=O)OCC(=O)NCCCc2ccccc2)c1 | 105.0 | -0.6 | 110.0 | -7.4 | 6.0 | -26.0 | · | · | ·
CC[n+]1c(/C=C2\Sc3ccccc3N2C)ccc2cccc(C)c21 | 47.0*[inhibitor] | -15.3 | · | 62.9* | 76.0* | -9.3 | 41.0 | -21.0 | 83.0
CC(=O)NC(CC(=O)N(C)Cc1cccc(Cl)c1Cl)c1ccccc1 (stereo unspecified) | 93.0 | 0.7 | 83.0 | · | -12.0 | -24.8 | · | · | ·
COc1ccc(C2c3c(ncn(CCN4CCOCC4)c3=N)Oc3ccc4ccccc4c32)cc1 (stereo unspecified) | 102.0 | -22.4 | 165.0* | 19.7 | 7.0 | 3.1 | 127.0 | 23.0 | 103.0
O=C(Nc1cc(C(=O)N2CCN(c3ccccc3O)CC2)ccc1Cl)c1cccs1 | · | · | · | -17.7 | · | · | · | · | ·
CC(C)CCNC(=S)Nc1ccc([N+](=O)[O-])cc1 | 129.0* | -8.1 | 106.0 | 9.1 | 0.0 | 9.6 | 104.0 | -7.0 | 101.0
CCC12OC(=N)C(C#N)(C1C)C(C#N)(C#N)C(c1ccccc1)O2 (stereo unspecified) | 141.0* | 0.6 | 109.0 | -4.3 | 0.0 | 1.5 | 108.0 | 3.0 | 103.0
COc1ccc(C(C(=O)NCC2CCCO2)N(C(=O)CNC(=O)c2ccco2)c2ccccc2)cc1OC (stereo unspecified) | 99.0 | -2.5 | 96.0 | 11.3 | 0.0 | -27.5 | · | · | ·
CCOC(=O)C1=C(C)NC2=C(C(=O)CC(c3cccs3)C2)C1c1cccs1 (stereo unspecified) | 72.0*[inhibitor] | -3.8 | 79.0 | -9.7 | 3.0 | -20.9 | 96.0 | 0.0 | 101.0
CCOC(=O)CSc1n[nH]c(NC(C)=O)n1 | 107.0 | 13.2 | 108.0 | 8.5 | 9.0 | 1.9 | · | · | ·
N/C(COc1cc(Cl)cc(Cl)c1)=N\O | 135.0* | 8.1 | 115.0 | -1.9 | 25.0 | -1.4 | 105.0 | -2.0 | 107.0
COc1ccccc1N1CCN(S(=O)(=O)c2ccc(Cl)s2)CC1 | 0.0*[inhibitor] | -10.7 | -4.0*[inhibitor] | 9.3 | -39.0 | -11.3 | 25.0 | -21.0 | 56.0*
SMILES | MEKK3 PB1 HTS | NS3 helicase inh | MEKK2 WT-MEK5 | T cruzi repl | MEKK2 mut-MEK5 | FID counter | MEKK2wt confirm | MEKK2mut-MEK5 | MEKK3-MEK5 inh
CS(=O)(=O)Nc1ccc(C2=NN(S(C)(=O)=O)C(c3ccc4c(c3)OCO4)C2)cc1 (stereo unspecified) | 6.0*[inhibitor] | 4.9 | · | -7.1 | · | -6.4 | 70.0 | -7.0 | 72.0
CC[n+]1c(/C=C/N(C)c2ccccc2)n(-c2ccccc2)c2ccc(-c3nc4ccccc4s3)cc21 | 112.0 | -31.9 | 328.0* | 38.6 | 140.0* | 40.8* | 262.0* | 117.0* | 115.0
CCC1Oc2ccccc2N(CC(=O)NC2CCCCC2C)C1=O (stereo unspecified) | 102.0 | 0.6 | 100.0 | 19.8 | 2.0 | -31.8 | · | · | ·
COC(=O)[C@]1(Cc2ccccc2)N[C@H](c2ccc(-c3cccc(Cl)c3)cc2)[C@@H]2C(=O)N(C)C(=O)[C@@H]21 | · | · | · | 47.5 | · | · | · | · | ·
O=C(NCC(F)(F)F)Nc1cccnc1 | 127.0* | 3.3 | 121.0 | · | 22.0 | -4.3 | 105.0 | 1.0 | 101.0
O=C(NCC1CCCO1)C1CCCN(S(=O)(=O)c2cc(Cl)ccc2Cl)C1 (stereo unspecified) | 107.0 | 0.3 | 105.0 | -3.6 | 8.0 | -20.6 | · | · | ·
CCCCNC(=O)C1CCCN1C(=O)NC1CCCCC1 (stereo unspecified) | 2.0*[inhibitor] | -1.8 | 3.0*[inhibitor] | 3.2 | 0.0 | -3.5 | 96.0 | -6.0 | 98.0
CCC/C=C1/CCCOC(C(=O)NCCNCCO)(C(F)(F)F)C1 (stereo unspecified) | 71.0*[inhibitor] | · | 81.0 | 5.9 | -7.0 | · | 97.0 | 3.0 | 97.0
CC(C)OC(=O)c1cc(NC(=S)Nc2ccc([N+](=O)[O-])cc2)cc(C(=O)OC(C)C)c1 | 82.0 | -1.6 | 169.0* | 4.6 | 40.0* | -11.4 | 147.0 | 18.0 | 104.0
CC(=NCc1ccco1)c1c(C)[nH]n(-c2nc3ccccc3s2)c1=O | 99.0 | -3.9 | 97.0 | 7.4 | 0.0 | 1.8 | · | · | ·
COc1cc(OC)cc(C(=O)NCc2ccc3c(c2)cc(C)n3C)c1 | 47.0*[inhibitor] | -10.5 | · | 31.3 | -21.0 | -15.9 | 70.0 | -12.0 | 85.0

Source: PubChem
